Measured values reported in ChEMBL document CHEMBL4350999, “Enhanced tumor retention of NTSR1-targeted agents by employing a hydrophilic cysteine cathepsin inhibitor” (Eur J Med Chem, 2019).
The source made the active and inactive calls. No cut-off for these calls is given here.

Columns and labels:
[1] = Drug uptake in stomach of SCID mouse xenografted with human HT-29 cells using 177Lu labelled compound at 0.37 MBq/mouse, iv co-treated with D-lysine at 40 mg/kg measured at 24 hrs by gamma counter analysis; format: ADME, organism-based; conditions: in vivo
Outline: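 HT-29 s.c. xenografts in female SCID mice. 177Lu conjugate given i.v. by tail vein at 10 μCi (0.37 MBq)/mouse, co-injected with D-lysine 40 mg/kg. Tissues were taken at 24 h, weighed and gamma counted. Uptake expressed as %ID/g (n = 5, mean ± SD); tumor-to-tissue ratios derived from these values.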

[2] = target: T1, Procathepsin L (Homo sapiens, UniProt P07711); test: Inhibition of human liver cathepsin L using Z-Phe-Arg-AMC as substrate assessed as second order rate constant measured every 5 mins for 1 hr by fluorescence assay
Outline: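 Human liver cathepsin L in acetate buffer pH 5.5 (340 mM sodium acetate, 60 mM acetic acid, 1 mM EDTA, 3 mM DTT). Conjugate 1–500 nM; Z-Phe-Arg-AMC 100 μM; 37 °C. […] Biological triplicate.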
Target sequence in this assay (P07711 114-333 limits assumed): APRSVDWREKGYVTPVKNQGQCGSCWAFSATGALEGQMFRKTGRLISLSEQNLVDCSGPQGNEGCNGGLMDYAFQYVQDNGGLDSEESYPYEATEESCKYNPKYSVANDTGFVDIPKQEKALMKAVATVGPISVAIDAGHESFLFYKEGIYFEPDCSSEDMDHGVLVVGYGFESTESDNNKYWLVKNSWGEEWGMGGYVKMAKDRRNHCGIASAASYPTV

[3] = target: T1, Procathepsin L; test: Binding affinity to cathepsin L in human HT-29 cells assessed as intracellular adduct formation at 0.74 MBq incubated for 4 hrs and measured after 24 hrs in presence of DOTA-beta-ala-[N-alpha-Me8, Dmt11, Tle12] NT6-13 using 177Lu labelled compound by SDS-PAGE analysis; format: cell-based; parameters: dose or concentration left out as unconfirmed
Outline: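 HT-29 cells (1 × 10^6/well) incubated 4 h at 37 °C with 177Lu conjugate (20 μCi, 0.74 MBq) in 1 mL medium, with or without E-64 (10 μM) or NTSR1 peptide N1 (20 μM). Cells washed and refed; at set times cells pooled, RIPA-lysed with protease inhibitor. Lysates heated 85 °C 2 min, run on 16% tris-glycine SDS-PAGE, and phosphor autoradiography taken after 72 h exposure.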
Target sequence in this assay (P07711 114-333 limits assumed): as above

[4] = Drug uptake in stomach of SCID mouse xenografted with human HT-29 cells pretreated for 1 hr with colchicine at 1 mg/kg, ip followed by 177Lu labelled compound at 0.37 MBq/mouse, iv measured at 24 hrs by gamma counter analysis; format: ADME, organism-based; conditions: in vivo
Outline: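 HT-29 xenograft SCID mice pretreated with colchicine 1 mg/kg i.p., then given 177Lu conjugate i.v. at 10 μCi (0.37 MBq)/mouse. Tissues excised at 24 h, weighed and gamma counted for %ID/g (n = 5, mean ± SD).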

[5] = Drug uptake in liver of SCID mouse xenografted with human HT-29 cells using 177Lu labelled compound at 0.37 MBq/mouse, iv co-treated with D-lysine at 40 mg/kg measured at 24 hrs by gamma counter analysis; format: ADME, organism-based; conditions: in vivo
Outline: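 Female SCID mice bore s.c. HT-29 xenografts (5 × 10^6 cells in Matrigel, about 80 mm3). D-lysine 40 mg/kg was co-injected i.v. with 10 μCi (0.37 MBq) of purified 177Lu-conjugate. Tissues were harvested at 24 h, weighed and gamma-counted, reported as %ID/g; mean ± SD, n = 5.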

[6] = Drug retention in liver lysates of mouse xenografted with human HT-29 cells assessed as macromolecule associated radioactivity at 29.6 MBq co-treated with D-lysine measured after 72 hrs using 177Lu labelled compound by gamma counter analysis relative to control; format: ADME, tissue-based; conditions: in vivo
[7] = Drug retention in human HT-29 cells assessed as increase in mean fluorescence intensity at 5 uM incubated for 2 hrs and measured at 24 hrs using natEu labelled compound by lysotracker green staining based confocal microscopic analysis; format: ADME, cell-based; conditions: ht-29, 2 h
Outline: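 HT-29 cells (1.25 × 10^5/well) loaded with natEu conjugate (5 μM), washed, then chased in fresh medium up to 24 h. Lysotracker Green (100 nM) applied 2 h before each read; cells fixed and imaged confocally at 405/488 nm. Per-cell mean fluorescence and Lysotracker co-localization quantified.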

[8] = target: T2, Cathepsin B (Homo sapiens, UniProt P07858); test: Binding affinity to human liver cathepsin B assessed as protein-conjugate adduct formation at 0.74 MBq incubated for 30 mins in presence of E-64 using 177Lu labelled compound by SDS-PAGE analysis; conditions: 0.74 M
Outline: (§1)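 Purified human liver CatB or CatL (3 nM) in 50 mM sodium acetate/1 mM EDTA pH 5.0 incubated 30 min with 177Lu conjugate (500,000 cpm) in Tris/MgCl2/DTT buffer pH 5.5, alone or with E-64 (10 μM) or N1 (20 μM). Mixtures heated 85 °C 2 min, run on 16% tris-glycine gel at 110 V for 90 min, and read by phosphor autoradiography.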

[9] = target: T1, Procathepsin L; test: Binding affinity to human liver cathepsin L assessed as protein-conjugate adduct formation at 0.74 MBq incubated for 30 mins in presence of DOTA-beta-ala-[N-alpha-Me8, Dmt11, Tle12] NT6-13 using 177Lu labelled compound by SDS-PAGE analysis; conditions: 0.74 M; outline: as §1
Target sequence in this assay (P07711 114-333 limits assumed): as above

[10] = Drug uptake in heart of SCID mouse xenografted with human HT-29 cells pretreated for 1 hr with colchicine at 1 mg/kg, ip followed by 177Lu labelled compound at 0.37 MBq/mouse, iv measured at 24 hrs by gamma counter analysis; format: ADME, organism-based; conditions: in vivo
Outline: (§2)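 HT-29 flank xenografts in female SCID mice (5 × 10^6 cells in Matrigel, about 80 mm3). Colchicine 1 mg/kg was given i.p. before a tail-vein injection of 10 μCi (0.37 MBq) of purified 177Lu-conjugate. Tissues were taken at 24 h, weighed and gamma-counted as %ID/g; mean ± SD, n = 5.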

[11] = Drug distribution in human HT-29 cells assessed as adduct signals at 24 hrs relative to baseline; format: ADME, cell-based; conditions: ht-29, 24 h
Outline: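 HT-29 cells preloaded 4 h with 177Lu conjugate (0.74 MBq), washed and chased in fresh medium. Lysates taken at 0 and 24 h and run on SDS-PAGE autoradiography; adduct band radioactivity at 24 h expressed relative to the 0 h intensity.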

[12] = Drug retention in liver lysates of mouse xenografted with human HT-29 cells assessed as macromolecule associated radioactivity at 29.6 MBq measured after 72 hrs using 177Lu labelled compound by gamma counter analysis relative to control; format: ADME, tissue-based; conditions: in vivo
Outline: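 HT-29 xenograft mice given 800 μCi (29.6 MBq) 177Lu conjugate i.v. and killed at 72 h. Tumor, liver and kidney homogenized in RIPA with protease inhibitor and supernatants run on SDS-PAGE autoradiography. Other supernatant aliquots filtered through 10 kDa MWCO devices to give the % macromolecule-associated radioactivity; n = 3.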

[13] = target: T1, Procathepsin L; test: Inhibition of human liver cathepsin L assessed as inhibition constant using Z-Phe-Arg-AMC as substrate measured every 5 mins for 1 hr by fluorescence assay
Outline: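 Human liver cathepsin L in acetate buffer pH 5.5 (340 mM sodium acetate, 60 mM acetic acid, 1 mM EDTA, 3 mM DTT). Biological triplicate.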
Target sequence in this assay (P07711 whole entry): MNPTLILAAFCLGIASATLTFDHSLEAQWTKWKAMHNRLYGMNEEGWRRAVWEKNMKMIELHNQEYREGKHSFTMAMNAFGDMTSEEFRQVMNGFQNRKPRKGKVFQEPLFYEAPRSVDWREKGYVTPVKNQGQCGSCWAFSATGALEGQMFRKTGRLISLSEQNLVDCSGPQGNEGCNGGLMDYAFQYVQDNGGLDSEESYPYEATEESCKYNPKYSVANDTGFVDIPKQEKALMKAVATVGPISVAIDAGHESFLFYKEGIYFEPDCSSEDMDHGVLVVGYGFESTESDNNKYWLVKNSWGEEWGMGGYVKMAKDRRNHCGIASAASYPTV

[14] = Drug uptake in brain of SCID mouse xenografted with human HT-29 cells pretreated for 1 hr with colchicine at 1 mg/kg, ip followed by 177Lu labelled compound at 0.37 MBq/mouse, iv measured at 24 hrs by gamma counter analysis; format: ADME, organism-based; conditions: in vivo; outline: as §2
[15] = target: T2, Cathepsin B; test: Inhibition of human liver cathepsin B assessed as inhibition constant using Z-Arg-Arg-AMC as substrate measured every 5 mins for 1 hr by fluorescence assay

Drug uptake [1]: 0.21 % ID/g | K [2]: 24000 M⁻¹ s⁻¹ | Activity [3]: inactive | Drug uptake [4]: 0.29 % ID/g | Drug uptake [5]: 0.65 % ID/g | Drug uptake [6]: 80% | Drug uptake [7]: Active | Activity [8]: inactive | Activity [9]: Active | Drug uptake [10]: 0.2 % ID/g | Drug uptake [11]: 55% | Drug uptake [12]: 80% | Ki [13]: 76 nM | Drug uptake [14]: 0.07 % ID/g | Ki [15]: 110 nM
SMILES: Cc1cc(O)cc(C)c1C[C@H](NC(=O)[C@@H]1CCCN1C(=O)[C@H](CCCNC(=N)N)NC(=O)[C@H](CCCNC(=N)N)N(C)C(=O)[C@@H]1CCCN1C(=O)[C@H](CCCCN)NC(=O)[C@@H](CO)NC(=O)[C@@H](CO)NC(=O)[C@@H](CO)NC(=O)[C@H](Cc1cn(CCNC(=O)[C@H](CCCNC(=N)N)NC(=O)[C@H](CC(C)C)NC(=O)C2OC2C(=O)O)nn1)NC(=O)CN1CCN(CC(=O)O)CCN(CC(=O)O)CCN(CC(=O)O)CC1)C(=O)N[C@H](C(=O)N[C@@H](CC(C)C)C(=O)O)C(C)(C)C (stereo not given in full)
